From ChEMBL document CHEMBL1122501, “Potential antiatherosclerotic agents. 2. (Aralkylamino)- and (alkylamino) benzoic acid analogues of cetaben” (1983) come the findings set out here.

SMILES strings stand for the structures.

The test system of test [1] is Rattus norvegicus. Put plainly: In vivo Triglyceride lowering activity at dose as 0.03 % of the diet. The class given is functional. The method in brief: (§1)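 Male CFE or CD-1 Sprague-Dawley rats, 140-150 g; 8 per control group, 4 per test group. Compound mixed into ground chow (w/w) via MeOH-CHCl3 (1:3) solution, solvent evaporated; controls got solvent-treated chow. Fed ad libitum 5 days, food intake monitored, killed fed and bled. Serum sterols and triglycerides by adapted autoanalyzer methods; mean percent of control, Student's t test.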

The test system of test [2] is Rattus norvegicus. Put plainly: In vivo triglyceride lowering activity, dosed at 0.10 % of the diet. Format: functional. The method in brief: as §1
Test [3] concerns Rattus norvegicus. The experiment in a line: In vivo Sterol lowering activity at dose as 0.01 % of the diet. Format: functional. The method, boiled down:
as §1

For test [4], the system named is Rattus norvegicus. The experiment in a line: In vivo Sterol lowering activity at dose as 0.10 % of the diet. Format: functional. The method in brief:
as §1

For test [5], the system named is Rattus norvegicus. The experiment in a line: In vivo Sterol lowering activity at dose as 0.03 % of the diet. The class given is functional. The method in brief:
as §1

Test [6] concerns Rattus norvegicus. Put plainly: In vivo triglyceride lowering activity, dosed at 0.01 % of the diet. The class given is functional. The method in brief: as §1
Test [7] concerns the target T1, Sterol O-acyltransferase 1 (Rattus norvegicus) (UniProt O70536).
T1 sequence (whole entry): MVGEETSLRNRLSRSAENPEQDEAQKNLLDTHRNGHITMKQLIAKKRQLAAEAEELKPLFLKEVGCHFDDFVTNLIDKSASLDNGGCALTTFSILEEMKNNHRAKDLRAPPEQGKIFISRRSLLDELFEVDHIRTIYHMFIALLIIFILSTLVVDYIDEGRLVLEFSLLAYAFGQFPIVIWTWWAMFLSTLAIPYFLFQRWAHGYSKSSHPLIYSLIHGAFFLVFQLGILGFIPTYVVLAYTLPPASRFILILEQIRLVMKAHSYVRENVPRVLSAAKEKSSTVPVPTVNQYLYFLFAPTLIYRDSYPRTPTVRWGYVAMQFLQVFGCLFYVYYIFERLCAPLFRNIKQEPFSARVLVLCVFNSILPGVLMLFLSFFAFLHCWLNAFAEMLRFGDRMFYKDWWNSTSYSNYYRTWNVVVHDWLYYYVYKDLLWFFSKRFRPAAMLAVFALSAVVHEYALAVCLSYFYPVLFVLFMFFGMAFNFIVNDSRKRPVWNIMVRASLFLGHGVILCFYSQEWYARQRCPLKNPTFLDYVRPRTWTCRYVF
The experiment in a line: In vitro inhibitory activity against acyl coenzyme A:cholesterol acyltransferase (ACAT). More on the design: concentration or dose not given beside the values. Particulars: concentration not given here. The method in brief:
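ACAT enzyme from rat adrenal homogenate in 0.2 M KH2PO4 buffer pH 7.4, 1000g 15 min 5 °C supernatant (microsomal fraction). Supernatant + BSA (50 mg/mL) + compound at final 5.2 μg/mL + buffer preincubated 10 min 37 °C; [14C]oleoyl-CoA (0.4 μCi) added, 30 min 37 °C. Lipids extracted, TLC; cholesteryl ester zone counted. Mean % inhibition vs no-compound control; Student's t test.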

Test [8] concerns Rattus norvegicus. The experiment in a line: In vivo triglyceride lowering activity, dosed at 0.03 % of the diet. The class given is functional. The method, boiled down:
as §1

The subject of test [9] is Rattus norvegicus. Put plainly: In vivo Triglyceride lowering activity at dose as 0.01 % of the diet. The class given is functional. The method in brief: as §1
The subject of test [10] is Rattus norvegicus. Put plainly: In vivo sterol lowering activity dosed at 0.10 % of the diet. The class given is functional. The method, boiled down:
as §1

The test system of test [11] is Rattus norvegicus. The experiment in a line: In vivo triglyceride lowering activity dosed at 0.10 % of the diet. Format: functional. The method in brief:
as §1

Take `CCOC(=O)c1ccc(NC(=O)CCc2ccc(C)cc2)cc1`: the Diet in the test on Rattus norvegicus [1] stood at 64%; in the test on Rattus norvegicus [2] it was 69%; with Rattus norvegicus [6], 73%. The “serum sterol, percent of control” value turned out to be 97% with Rattus norvegicus [3] and 88% with Rattus norvegicus [4]. For the same compound, in the test with Rattus norvegicus [5], the “serum sterol level, percent of control” value was found to be 99%. The compound further registered an inhibition in [7] of 25%.

In the case of `CCOC(=O)c1ccc(NC(=O)/C=C/c2ccc(Cl)cc2)cc1`, the results for the Diet with Rattus norvegicus [1], in the test on Rattus norvegicus [2] and in the test on Rattus norvegicus [6] were 110%, 80% and 104%, respectively. Also, the “serum sterol, percent of control” value with Rattus norvegicus [3] was determined as 98%; in the test with Rattus norvegicus [4], 107%. Besides, the “serum sterol level, percent of control” value in the test with Rattus norvegicus [5] is recorded as 107%. For the same compound, in test [7], the inhibition turned out to be 51%.

Consider `CCOC(=O)c1ccc(NCCCCCC(=O)c2ccc(Cl)cc2)cc1`, for which the Diet was determined as 79% with Rattus norvegicus [2] and 76% in the test on Rattus norvegicus [6]. In the test with Rattus norvegicus [8], the “serum triglycerides, percent of control” value is 56%. The “serum sterol, percent of control” value in the test with Rattus norvegicus [3] worked out at 98%; in the test on Rattus norvegicus [4], 99%. Also, the “serum sterol level, percent of control” value in the test with Rattus norvegicus [5] is on record as 92%. In addition, the inhibition in test [7] is 50%.

Turning to `CCOC(=O)c1ccc(NCCCc2ccc(Cl)cc2)cc1C(=O)OCC`, the Diet in the test on Rattus norvegicus [1] amounted to 91%; in the test with Rattus norvegicus [2], 80%; in the test with Rattus norvegicus [6], 93%. Moreover, the “serum sterol, percent of control” value in the test on Rattus norvegicus [3] came to 95%; in the test with Rattus norvegicus [4], 96%. Also, the “serum sterol level, percent of control” value in the test with Rattus norvegicus [5] stood at 99%. This compound yielded an inhibition in [7] of 54%.

For the compound `O=C(CCCCCc1ccc(Cl)cc1)Nc1ccc(C(=O)O)cc1`, the figures for the Diet in the test with Rattus norvegicus [1], in the test on Rattus norvegicus [2] and in the test with Rattus norvegicus [6] were 104%, 90% and 96%, respectively. For the same compound, the “serum sterol, percent of control” value amounted to 86% in the test with Rattus norvegicus [3] and 99% with Rattus norvegicus [4]. For the same compound, the “serum sterol level, percent of control” value in the test on Rattus norvegicus [5] came to 93%. The compound also showed an inhibition in test [7] of 18%.

As to `CCOC(=O)c1ccc(NCCCc2ccco2)cc1`, the Diet with Rattus norvegicus [1] stood at 96%; in the test with Rattus norvegicus [2], 83%; in the test on Rattus norvegicus [6] it was 90%. In addition, the results for the “serum sterol, percent of control” value with Rattus norvegicus [3] and in the test on Rattus norvegicus [4] were 96% and 101%, respectively. The “serum sterol level, percent of control” value in the test with Rattus norvegicus [5] was found to be 94%. Moreover, in test [7], the inhibition was 56%.

For the compound `CCOC(=O)c1ccc(NCCCc2ccccc2[N+](=O)[O-])cc1`, the Diet is 83% in the test on Rattus norvegicus [1], 68% with Rattus norvegicus [2] and 70% in the test with Rattus norvegicus [9]. Also, the “serum sterol, percent of control” value in the test with Rattus norvegicus [3] was found to be 93%; with Rattus norvegicus [4], 89%. For the same compound, in the test on Rattus norvegicus [5], the “serum sterol level, percent of control” value is 96%. In test [7], this compound gave an inhibition of 9%.

As for `O=C(/C=C/c1ccc(Cl)cc1)Nc1ccc(C(=O)O)cc1`, the Diet in the test on Rattus norvegicus [1] turned out to be 109%; with Rattus norvegicus [2], 116%; in the test with Rattus norvegicus [6] it was 94%. Besides, the “serum sterol, percent of control” value in the test with Rattus norvegicus [3] amounted to 100%; in the test on Rattus norvegicus [4], 120%. For the same compound, the “serum sterol level, percent of control” value in the test on Rattus norvegicus [5] is reported as 100%. Moreover, the inhibition in test [7] worked out at 41%.

For the compound `Nc1ccccc1CCCNc1ccc(C(=O)O)cc1`, the Diet was found to be 84% with Rattus norvegicus [1], 92% in the test with Rattus norvegicus [2] and 99% in the test with Rattus norvegicus [6]. The figures for the “serum sterol, percent of control” value in the test with Rattus norvegicus [3] and with Rattus norvegicus [4] were 121% and 84%, respectively. Besides, the “serum sterol level, percent of control” value with Rattus norvegicus [5] is listed as 96%. Besides, the inhibition in [7] amounted to 15%.

Consider `COc1ccc(CCCNc2ccc(C(=O)O)cc2)cc1`, for which the figures for the Diet in the test on Rattus norvegicus [1], in the test on Rattus norvegicus [2] and with Rattus norvegicus [6] were 89%, 91% and 82%, respectively. Also, the “serum sterol, percent of control” value is reported as 70% with Rattus norvegicus [10] and 89% in the test with Rattus norvegicus [3]. Also, the “serum sterol level, percent of control” value with Rattus norvegicus [5] is listed as 86%. Moreover, in [7], the inhibition was determined as 38%.

As for `O=C(O)c1ccc(NCCCc2ccc([N+](=O)[O-])cc2)cc1`, the Diet in the test on Rattus norvegicus [1] is listed as 75%; in the test with Rattus norvegicus [2] it was 83%; in the test with Rattus norvegicus [6], 78%. Moreover, the entries for the “serum sterol, percent of control” value in the test with Rattus norvegicus [3] and in the test with Rattus norvegicus [4] were 98% and 96%, respectively. The “serum sterol level, percent of control” value in the test with Rattus norvegicus [5] is recorded as 91%. The inhibition in test [7] was 18%.

On to `CCOC(=O)c1ccc(NC(=O)CCCCC(=O)c2ccc(Cl)cc2)cc1`, for which the Diet with Rattus norvegicus [1] amounted to 131%; with Rattus norvegicus [2], 96%; in the test with Rattus norvegicus [6] it was 110%. Moreover, the “serum sterol, percent of control” value with Rattus norvegicus [3] and in the test on Rattus norvegicus [4] was 90% each time. Besides, in the test with Rattus norvegicus [5], the “serum sterol level, percent of control” value was determined as 88%. Further, the inhibition in [7] came out at 37%.

In the case of `O=C(O)c1ccc(N(CCCc2ccc(Cl)cc2)CCCc2ccc(Cl)cc2)cc1`, the Diet in the test on Rattus norvegicus [1] amounted to 91%; with Rattus norvegicus [2], 85%; in the test on Rattus norvegicus [6] it was 126%. In addition, the “serum sterol, percent of control” value in the test on Rattus norvegicus [3] and in the test with Rattus norvegicus [4] was 98% throughout. Also, in the test with Rattus norvegicus [5], the “serum sterol level, percent of control” value is reported as 84%. Besides, the inhibition in [7] stood at 33%.

Consider `O=C(O)c1ccc(NCCCc2c(Cl)cccc2Cl)cc1`, for which the Diet in the test with Rattus norvegicus [2] was 82%. Also, the “serum sterol, percent of control” value in the test on Rattus norvegicus [4] was determined as 106%. For the same compound, the inhibition in test [7] amounted to 21%.

As for `CCOC(=O)c1ccc(NCCCc2ccccc2F)cc1`, the Diet in the test with Rattus norvegicus [1] is reported as 116%; in the test with Rattus norvegicus [2], 92%; with Rattus norvegicus [6], 106%. The results for the “serum sterol, percent of control” value in the test with Rattus norvegicus [3] and with Rattus norvegicus [4] were 104% and 97%, respectively. The “serum sterol level, percent of control” value in the test with Rattus norvegicus [5] was determined as 100%. This compound returned an inhibition in test [7] of 37%.

As to `CCOC(=O)c1ccc(NC(=O)CCCCCc2ccc(Cl)cc2)cc1`, the Diet was determined as 95% in the test on Rattus norvegicus [1], 104% in the test with Rattus norvegicus [2] and 96% with Rattus norvegicus [6]. The “serum sterol, percent of control” value in the test on Rattus norvegicus [3] is 93%; with Rattus norvegicus [4], 99%. For the same compound, the “serum sterol level, percent of control” value in the test with Rattus norvegicus [5] amounted to 101%. The inhibition in [7] was found to be 42%.

In the case of `CCOC(=O)Cc1ccc(NCCCc2ccc(Cl)cc2)cc1`, the values for the Diet in the test with Rattus norvegicus [2] and with Rattus norvegicus [6] were 67% and 119%, respectively. Besides, the “serum triglycerides, percent of control” value in the test with Rattus norvegicus [8] was 126%. The “serum sterol, percent of control” value in the test on Rattus norvegicus [3] is on record as 103%; with Rattus norvegicus [4], 91%. The “serum sterol level, percent of control” value with Rattus norvegicus [5] was found to be 91%. The inhibition in test [7] came to 91%.

On to `CCOC(=O)c1ccc(NC(=O)CCc2ccc(Cl)cc2)cc1`, for which the figures for the Diet in the test with Rattus norvegicus [1] and with Rattus norvegicus [9] were 101% and 85%, respectively. Further, in the test with Rattus norvegicus [11], the “serum triglycerides, percent of control” value is recorded as 66%. In addition, the “serum sterol, percent of control” value in the test on Rattus norvegicus [3] came to 101%; in the test on Rattus norvegicus [4] it was 99%. The “serum sterol level, percent of control” value in the test on Rattus norvegicus [5] amounted to 107%. For the same compound, the inhibition in test [7] came to 30%.

As to `O=C(CCc1ccc(Cl)cc1)Nc1ccc(C(=O)O)cc1`, the Diet is 115% with Rattus norvegicus [1], 100% in the test with Rattus norvegicus [2] and 100% in the test on Rattus norvegicus [6]. The figures for the “serum sterol, percent of control” value in the test with Rattus norvegicus [3] and with Rattus norvegicus [4] were 104% and 96%, respectively. Besides, the “serum sterol level, percent of control” value with Rattus norvegicus [5] turned out to be 104%. The compound also had an inhibition in test [7] of 33%.

The term inhibition denotes the percentage by which the read-out fell short of the control.
